Screening data from PubChem.
mIAP act: activators of mouse IAP, primary screen, biochemical, luminescence, uHTS; intestinal alkaline phosphatase [Mus musculus]; muIAP, CDP-Star luminescence, 30 min; hits give high values; 1 = vehicle-only enzyme signal, 0 = enzyme-free wells; activation factor at 10 µM; hit rate 0.24% among 330,000;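 active = activation factor of at least 2 at 20 µM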
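Assay system: mouse IAP enzyme / Compound: DMSO-dissolved test compounds / Timing: 30 min, room temperature / Measured by: luminescence from enzymatic CDP-Star hydrolysis / Control set: DMSO-only wells, enzyme-free buffer wells as negative control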
hIAP activ: human IAP activators, primary screen, biochemical, luminescence, uHTS | hit rate 0.16% among 330,000 | AID 2524, 2010 | purified human IAP, CDP-Star luminescence, 30 min; hits give high values; 1 = vehicle-only enzyme, 0 = enzyme-free background | activation factor at 10 µM;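 active = activation factor of the enzyme at least 2-fold when tested at 20 µM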
Target sequence (P09923 whole entry, looked up): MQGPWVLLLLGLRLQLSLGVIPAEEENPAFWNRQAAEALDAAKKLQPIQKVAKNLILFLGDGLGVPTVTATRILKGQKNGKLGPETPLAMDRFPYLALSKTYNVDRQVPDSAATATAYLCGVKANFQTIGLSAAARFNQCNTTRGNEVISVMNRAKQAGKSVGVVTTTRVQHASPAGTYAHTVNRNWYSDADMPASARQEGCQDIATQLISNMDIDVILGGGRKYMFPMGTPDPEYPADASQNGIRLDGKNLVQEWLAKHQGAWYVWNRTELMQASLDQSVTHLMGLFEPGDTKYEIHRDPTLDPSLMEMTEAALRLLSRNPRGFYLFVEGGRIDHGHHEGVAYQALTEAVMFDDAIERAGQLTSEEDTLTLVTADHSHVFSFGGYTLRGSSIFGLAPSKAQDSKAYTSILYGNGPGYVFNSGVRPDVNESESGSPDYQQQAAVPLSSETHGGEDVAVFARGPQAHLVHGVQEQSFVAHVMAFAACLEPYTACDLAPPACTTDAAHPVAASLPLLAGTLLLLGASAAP
mIAP inh: inhibitors of mouse IAP, primary screen, biochemical, luminescence, uHTS | hit rate 0.2% among 330,000 | AID 2806, 2010 | inhibition, % at 10 µM | purified mouse IAP, CDP-Star luminescence, 30 min;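 active = inhibition of at least 40% at 10 µM in the primary screen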
bIAP act: bovine intestinal alkaline phosphatase activators, primary screen, biochemical, bovine IAP, CDP-star luminescence; purified bovine IAP, 30 min; hits give high values; fold of DMSO-control signal, blank-subtracted; activation factor at 20 µM; hit rate 0.17% among 200,000; AID 1016, 2008;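 active = activation factor of 2 or more at 20 µM, a signal rise over negative controls twice the positive control's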
hIAP inh: human IAP inhibitors, primary screen, biochemical, luminescence, uHTS | purified IAP, CDP-Star luminescence, 30 min | hit rate 0.12% among 330,000 | AID 2544, 2010 | Intestinal-type alkaline phosphatase (Homo sapiens), P09923 | inhibition, % at 10 µM;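 active = inhibition reaching a set limit with compound at 10 µM in the primary screen, cut at about 35% in these data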
bIAP inhibitor: bovine intestinal alkaline phosphatase inhibitors, primary screen, selectivity assay for TNAP inhibitor project, biochemical, bovine IAP, CDP-star luminescence; alkaline phosphatase, intestinal [Bos taurus]; purified bovine IAP, 30 min; inhibition, % at 20 µM; 190,000 tested, under 10 active; AID 1019, 2008;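 active = over 50% inhibition of intestinal alkaline phosphatase at 20 µM in the single-dose screen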
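System: purified bovine intestinal alkaline phosphatase (IAP) enzyme; Input: IAP diluted 1/65,000,000 in the well; Measured by: CDP-star luminescence signal; Compound dosing: 20 µM single dose; Incubation: 30 min reaction at room temperature.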
hIAP act conf: human IAP activators, confirmation, biochemical, luminescence, single concentration, uHTS hits; purified IAP, CDP-Star luminescence, 30 min; hits give low values; AID 434926, 2010; activation (%Activity, negative = activation), % at 8.3 µM; shares compounds with hIAP activ; hit rate 10% among 880;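 active = at least twofold enzyme activation in any of six single-dose repeats, which the averaged readout prints as negative percent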
Hits are given with their value; i = inactive; nt = no result shown. Sampled rows, rich in hits. Any-hit rate of the full collection: about 0.79%.

SMILES | mIAP act | hIAP activ | mIAP inh | bIAP act | hIAP inh | bIAP inhibitor | hIAP act conf
CCN1CCN(C(c2cccs2)C(C)NC(=S)Nc2cc(C)ccc2C)CC1 (stereo unspecified) | i | i | i | nt | i | nt | nt
COc1ccc(CCNC(=O)c2nn(C)cc2Cl)cc1 | i | i | i | i | i | i | nt
Cc1nc2c3ccccc3nc(NNC(=O)CCC(=O)NCCN3CCN(c4ccccc4)CC3)n2n1 | i | 2.3 | i | nt | i | nt | -97
CC(C)CC(=O)NC(=S)Nc1ccccc1C(=O)Nc1ccccc1 | i | 2.7 | i | i | i | i | i
CC(=O)Nc1ccc(NC(=O)C2CC(=O)N(C(C)C)C2)cc1 (stereo unspecified) | i | i | i | nt | 37 | nt | i
Cc1ccc(C(C)NC(=S)NC2CCCCC2)cc1C (stereo unspecified) | i | i | i | nt | i | nt | nt
Cc1ccccc1CNC(=O)c1ccccc1N | i | i | i | i | 36 | i | i
CCOP(=O)(OCC)C(NC(=O)Nc1ccc(Cl)c(Cl)c1)C(N)=O (stereo unspecified) | i | i | i | i | i | nt | nt
O=C(OCC(=O)N(Cc1ccccc1)C1CCS(=O)(=O)C1)c1cc2c(s1)CCCC2 (stereo unspecified) | i | i | i | i | i | i | nt
CN(C(=O)CSc1ncccc1C(=O)O)c1ccccc1 | i | i | i | i | 36 | i | i
CCNC(=O)Nc1ccc(OC)cc1OC | i | i | i | i | i | i | nt
O=C(Nc1ccc(F)cc1)c1ccccc1S(=O)(=O)c1ccccc1[N+](=O)[O-] | i | i | i | i | i | i | nt
Cc1ccc(S(=O)(=O)/N=C2/NC(=O)/C(=C/c3ccc(Br)o3)S2)cc1 | i | i | i | i | i | i | nt
CCOC(=O)c1cccnc1SCC(=O)N(C)c1ccccc1 | i | i | i | i | 39 | i | i
Cn1c(/C(C#N)=C(\O)c2ccc(Br)s2)nc2ccccc21 | i | i | i | nt | 47 | nt | i
Cc1ccc(NC(=S)NNC(=O)c2nnn(-c3ccccc3)c2C)cc1 | i | 2.2 | i | i | i | i | i
COc1cccc(CC(NC(C)=O)C(=O)NC2CCN(C(=O)NCc3ccccc3)CC2)c1 (stereo unspecified) | i | i | i | nt | i | nt | nt
COc1ccc(CC(NC(C)=O)C(=O)NC2CCN(C(=O)NCc3ccccc3)CC2)cc1 (stereo unspecified) | i | i | i | i | 36 | i | i
Cc1cc(NS(=O)(=O)c2ccc(NC(=O)C(C)Oc3ccc4c(C)cc(=O)oc4c3)cc2)no1 (stereo unspecified) | i | 2.6 | i | i | i | i | i
O=C(COC(=O)C1CCN(c2ccc(C(F)(F)F)cn2)CC1)c1ccccc1 | i | i | i | nt | i | nt | nt
CCCCNC(=O)CCC(=O)NNc1nc2ccccc2c2nc(C)nn12 | i | 2.5 | i | i | i | i | i
COc1cc(Cl)ccc1OCc1cc(C(=O)N2CCCCCCC2)no1 | i | i | i | nt | 39 | nt | i
CSC1=C(C#N)C(c2ccccc2Cl)C(C(C)=O)=C(C)N1 (stereo unspecified) | i | i | i | i | 35 | i | i
CCOc1cc(Br)c(C=O)cc1OCC | i | i | i | i | i | i | nt
CC(=C\c1ccccc1)/C=C1/SC(=S)N(C(C(=O)O)C(C)C)C1=O (stereo unspecified) | nt | nt | nt | i | nt | i | nt
SMILES | mIAP act | hIAP activ | mIAP inh | bIAP act | hIAP inh | bIAP inhibitor | hIAP act conf
Cc1ccc(NC(=O)C2CC(=O)n3c(nc4ccccc43)N2)cc1 (stereo unspecified) | i | i | i | i | i | i | nt
CC(C)C(=O)NC(=S)Nc1ccccc1C(=O)Nc1ccccc1 | i | 2.65 | i | i | i | i | -107.6
COc1ccc(F)cc1S(=O)(=O)Nc1cc2c3c(c1)CCN3C(=O)CC2 | i | i | i | nt | i | nt | nt
Cc1cc(NS(=O)(=O)c2ccc(NC(=O)C(C(C)C)N3C(=O)c4ccccc4C3=O)cc2)nc(C)n1 (stereo unspecified) | i | i | i | i | 39 | i | i
CN(C)CCCn1c2c(c(SCC(=O)Nc3nccs3)nc1=O)CCC2 | i | i | i | nt | i | nt | nt
COc1ccc(NC(=O)CN2C(=O)NC(C)(C3CC3)C2=O)cc1S(=O)(=O)N1CCCCC1 (stereo unspecified) | i | i | i | nt | i | nt | nt
O=C1/C(=C\c2cccc(O)c2)SC(=S)N1Cc1ccccc1 | i | i | i | nt | i | nt | nt
Nc1nc(NCCCN2CCOCC2)nc(Nc2cccc(F)c2)c1[N+](=O)[O-] | i | i | i | nt | 36 | nt | i
CCOc1cccc(/C=N/NC(=O)c2cc(C3CC3)[nH]n2)c1O | i | 2.5 | i | nt | i | nt | i
CC(C)(C)NCC(=O)c1c[nH]c2ccccc12 | i | 2.1 | i | i | i | i | i
CCOc1ccc(CCNC(=O)c2cc(-c3ccccc3)c(N3CCOCC3)s2)cc1OCC | 2.16 | 2.52 | i | nt | i | nt | i
O=C(Nc1ccc2c(c1)CCC2)Nc1ccc(F)cc1F | i | i | i | nt | i | nt | nt
C=CCn1c(O)c(N=Nc2ccccc2O)c2ccccc21 | i | 2.2 | i | nt | i | nt | i
COc1ccc(/C=N/NC(=O)c2cnccn2)cc1O | i | i | i | i | i | i | nt
CC1(C)C[C@@H](O)CC2(C1)C[C@]1(C)CC(O)[C@H]2C(C)(C)C1 (stereo partly specified) | i | 2.1 | i | nt | i | nt | -93
CC1(C)Cc2c(sc3[nH]c(=S)n(Cc4ccco4)c(=O)c23)CO1 | i | i | i | i | i | i | nt
CNC(=S)NNC(=O)c1cccn(Cc2cccc(Cl)c2)c1=O | i | 2 | i | i | i | i | i
CC(=O)Nc1cccc(C(=O)NNC(=O)c2n[nH]c(=O)c3ccccc23)c1 | i | 2.3 | i | nt | i | nt | -125
COc1cccc(CC(=O)NC2CCSc3ccccc32)c1 (stereo unspecified) | i | i | i | nt | i | nt | nt
Cc1c(Cl)cccc1NC(=O)C(=O)NNS(=O)(=O)c1ccc(F)cc1 | i | 2.4 | i | nt | i | nt | i
O=C(Nc1ccncc1)Nc1cccc(Cl)c1Cl | i | i | i | nt | i | nt | nt
CC(C)Cn1c(=O)c(C(=O)NCc2ccc3c(c2)OCO3)c(O)c2ccccc21 | i | i | i | nt | i | nt | nt
